Assay results collected from several papers.
Protocols differ between the studies behind these lines.
Target: Serine/threonine-protein kinase PLK4 (PLK4, Homo sapiens, UniProt O00444)
Sequence (O00444 1-970, as in one of the studies): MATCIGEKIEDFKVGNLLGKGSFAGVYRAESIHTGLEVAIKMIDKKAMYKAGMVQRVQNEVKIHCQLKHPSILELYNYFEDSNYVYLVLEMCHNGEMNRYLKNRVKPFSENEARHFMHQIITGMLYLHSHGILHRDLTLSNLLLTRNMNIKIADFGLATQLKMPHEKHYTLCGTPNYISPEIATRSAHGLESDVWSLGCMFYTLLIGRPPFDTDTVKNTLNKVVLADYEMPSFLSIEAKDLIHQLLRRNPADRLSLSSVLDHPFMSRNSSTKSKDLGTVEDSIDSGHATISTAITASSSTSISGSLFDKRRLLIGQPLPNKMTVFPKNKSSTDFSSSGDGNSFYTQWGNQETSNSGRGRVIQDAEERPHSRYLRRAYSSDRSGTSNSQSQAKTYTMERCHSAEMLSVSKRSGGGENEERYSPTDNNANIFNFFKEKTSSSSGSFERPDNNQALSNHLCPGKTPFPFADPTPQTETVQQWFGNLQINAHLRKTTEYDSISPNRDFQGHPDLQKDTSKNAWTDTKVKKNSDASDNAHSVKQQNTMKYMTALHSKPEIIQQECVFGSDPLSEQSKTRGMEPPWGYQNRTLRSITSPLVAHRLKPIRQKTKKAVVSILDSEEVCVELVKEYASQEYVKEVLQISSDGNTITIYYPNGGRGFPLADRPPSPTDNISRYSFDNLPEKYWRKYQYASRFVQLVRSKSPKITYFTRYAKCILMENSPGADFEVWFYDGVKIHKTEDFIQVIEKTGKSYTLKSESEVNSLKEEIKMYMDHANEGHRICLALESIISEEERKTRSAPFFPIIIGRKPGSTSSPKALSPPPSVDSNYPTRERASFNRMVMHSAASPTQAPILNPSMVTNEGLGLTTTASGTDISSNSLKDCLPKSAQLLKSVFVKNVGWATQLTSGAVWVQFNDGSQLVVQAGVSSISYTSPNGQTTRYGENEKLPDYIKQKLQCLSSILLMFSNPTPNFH

| SMILES | read-out | technique | concentration | remaining binding [%] |
| --- | --- | --- | --- | --- |
| CN1CCN(c2cnc3c(C4CCN(C(=O)c5ccc(OC(F)(F)F)cc5N)CC4)ncnc3c2)CC1 | cell-free assay | competition with immobilised ligand | 1 µM | 83 |
| Cc1cnc(Nc2ccc(C(=O)N3CCC(N4CCCC4)CC3)cc2)nc1-c1cc2ccccc2s1 | binding | competition with immobilised ligand | 1 µM | 14 |
| CN([C@@H]1CCc2c(CC(=O)O)c3cc(S(C)(=O)=O)ccc3n2C1)S(=O)(=O)c1ccc(F)cc1 | cell-free assay | competition with immobilised ligand | 1 µM | 100 |
| Nc1ncc2c(n1)-c1c([nH]c3ccc(C#CC4CC4)cc13)CCCC2 | binding | competition with immobilised ligand | 1 µM | 87 |
| COc1ncc2cc3ccccc3nc2c1C#N | cell-free assay | competition with immobilised ligand | 5 µM | 100 |
| CC(C)(O)c1cncc(-c2nc3ccc(F)cc3n2C2CC2)c1 | cell-free assay | competition with immobilised ligand | 1 µM | 79 |
| c1cnn2ncc(-c3ccnc(N4CCC45COC5)n3)c2c1 | binding |  | 1 µM | 79 |
| Cc1cc(C)c(-n2ccn3nc(-c4cccnc4)cc23)cc1NC(=O)c1cc(C#N)cc(S(F)(F)(F)(F)F)c1 | cell-free assay | competition with immobilised ligand | 0.1 µM | 64.1 |
| O=C(NCCCN1CCOCC1)c1ccc(Nc2ncc(Cl)c(-c3ccc(Cl)s3)n2)cc1 | binding | competition with immobilised ligand | 1 µM | 38 |
| C[C@@H](c1ccc(-n2cnc3c(N)ncnc32)cc1)N1CCc2nn(C)c(Cc3ccccc3)c2C1=O | binding | competition with immobilised ligand | 0.1 µM | 72 |
| CNC(=O)[C@@H]1CC[C@@H](n2c(-c3ccc4cnccc4c3)nc3ccc(C(=O)NCc4cccc(C(N)=O)c4)cc32)C1 | binding | competition with immobilised ligand | 1 µM | 100 |
| N[C@@H]1CCN(c2nccc(-c3cnn4ncccc34)n2)C1 | binding |  | 1 µM | 100 |
| CC(=O)Nc1c(C(C)=O)c(=O)n(C)c2nc(-c3ccc(Cl)cc3Cl)c(-c3ccc(Cl)cc3)cc12 | cell-free assay | competition with immobilised ligand | 1 µM | 100 |
| O=C(NCC1CCOCC1)c1n[nH]cc1NC(=O)c1c(F)cccc1F | binding | competition with immobilised ligand | 1 µM | 75 |
| CN(C(=O)c1ccccc1)c1cc(N(C)c2ccc3c(c2)CCc2ccc(C(=O)NCCN4CCOCC4)cc2C3=O)ccc1F | cell-free assay | competition with immobilised ligand | 1 µM | 93 |
| COc1ccnn2ncc(-c3ccnc(N(C)C)n3)c12 | binding |  | 1 µM | 69 |
| N#Cc1ccccc1CSc1nnc2c(n1)[nH]c1ccccc12 | binding | competition with immobilised ligand | 10 µM | 100 |
| COc1cc(C(=O)N2CCC(N3CCN(C)CC3)CC2)ccc1Nc1ncc2c(n1)N(C)c1ccccc1C(=O)N2C | binding | competition with immobilised ligand | 10 µM | 0 |
| F[C@@H]1CCN(c2nccc(-c3cnn4ncccc34)n2)C1 | binding |  | 1 µM | 100 |
| C[C@@H]1CN(c2ccc3ncc(-c4ccc5[nH]nc(C6CC6)c5c4)n3n2)C[C@H](C)O1 | binding | competition with immobilised ligand | 0.5 µM | 90 |
| N#CC1(c2ccccn2)CCN(Cc2cc(C(=O)N3CCCC3)c(=O)n3ccccc23)CC1 | cell-free assay | competition with immobilised ligand | 1 µM | 87 |
| CN(CCCC(F)(F)F)c1nccc(-c2cnn3ncccc23)n1 | binding |  | 1 µM | 100 |
| CCCCN(CCCC)C(=O)CN1C[C@H](c2cc(OC)c3c(c2)OCO3)[C@@H](C(=O)O)[C@@H]1CC(C)(C)CCC | cell-free assay | competition with immobilised ligand | 1 µM | 100 |
| C[C@@H]1CCN(c2nccc(-c3cnn4ncccc34)n2)C1 | binding |  | 1 µM | 100 |
| O=C(c1ccc(Nc2ncc(Cl)c(-c3ccc(Cl)s3)n2)cc1)N1CCC(N2CCCC2)CC1 | binding | competition with immobilised ligand | 1 µM | 9.2 |
